Article PMC7502546 (ACS chemical biology, 2020)
Where two headings read alike, the source gives them in different places.

What was measured:
CaV1.3 = format: cell-based, rat; conditions: for percent inhibition of evoked currents (median): wild-type CaV1.3, step −80 mV to 0 mV; for percentage inhibition of CaV1.3 peak currents (median): test step to 0 mV
Outline: (§1)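 Rat α1D (wild type or point mutants made by site-directed mutagenesis, sequence-verified) was transiently co-transfected with CaVβ3 and CaVα2δ-1 at 1:1:1 into tsA201 cells, with 1/40 (w/w) GFP. GFP-positive cells were whole-cell clamped 48 h later at 22–25 °C. External solution held 10 mM BaCl2 (pH 7.4); internal was NMG-based with 5 mM BAPTA. DMSO stocks were diluted into barium solution and perfused. Median percent inhibition was reported.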

CaV1.3-T1081Y = test: Whole-cell patch clamp, CaV1.3-T1081Y channels; format: cell-based, rat
Outline: as §1

CaV1.3-M1078V = test: Whole-cell patch clamp, CaV1.3-M1078V channels; format: cell-based, rat; conditions: for percent inhibition of evoked currents (median): CaV1.3-M1078V
Outline: as §1

CaV1.3-V1198I = CaV1.3-V1198I (Rattus norvegicus, UniProt P27732, V1198I); test: Whole-cell patch clamp, CaV1.3-V1198I channels; format: cell-based; conditions: read-out: percent inhibition of evoked currents
Outline: as §1

CaV1.3-M1078K = CaV1.3-M1078K (Rattus norvegicus, UniProt P27732, M1078K); test: Whole-cell patch clamp, CaV1.3-M1078K channels; format: cell-based; conditions: read-out: percent inhibition of evoked currents (median)
Outline: as §1

CaV1.3-M1078I = test: Whole-cell patch clamp, CaV1.3-M1078I channels; format: cell-based, rat
Outline: as §1

CaV1.3-M1078L = CaV1.3-M1078L (Rattus norvegicus, UniProt P27732, M1078L); test: Whole-cell patch clamp, CaV1.3-M1078L channels; format: cell-based; conditions: read-out: percent inhibition of evoked currents (median)
Outline: as §1

CaV1.2 = CaV1.2 (Oryctolagus cuniculus, UniProt P15381); test: Whole-cell patch clamp, wild-type CaV1.2 channels; format: cell-based, rabbit; conditions: read-out: percent inhibition of evoked currents (median)
CaV1.2-V1063M = CaV1.2-V1063M (Oryctolagus cuniculus, UniProt P15381, V1063M); test: Whole-cell patch clamp, CaV1.2-V1063M channels; format: cell-based, rabbit; conditions: read-out: percent inhibition of evoked currents (median)
CaV1.2-I1183V = CaV1.2-I1183V (Oryctolagus cuniculus, UniProt P15381, I1183V); test: Whole-cell patch clamp, CaV1.2-I1183V channels; format: cell-based, rabbit; conditions: read-out: percent inhibition of evoked currents
CaV1.2-V1063M+I1183V = CaV1.2-V1063M+I1183V (Oryctolagus cuniculus, UniProt P15381, I1183V/V1063M); test: Whole-cell patch clamp, CaV1.2-V1063M+I1183V channels; format: cell-based, rabbit; conditions: read-out: percent inhibition of evoked currents
CaV1.2-V1063I = CaV1.2-V1063I (Oryctolagus cuniculus, UniProt P15381, V1063I); test: Whole-cell patch clamp, CaV1.2-V1063I channels; format: cell-based, rabbit; conditions: read-out: percent inhibition of evoked currents (median)
CaV1.2-V1063L = CaV1.2-V1063L (Oryctolagus cuniculus, UniProt P15381, V1063L); test: Whole-cell patch clamp, CaV1.2-V1063L channels; format: cell-based, rabbit; conditions: read-out: percent inhibition of evoked currents (median)
CaV1.2-V1063K = CaV1.2-V1063K (Oryctolagus cuniculus, UniProt P15381, V1063K); test: Whole-cell patch clamp, CaV1.2-V1063K channels; format: cell-based, rabbit
CaV1.3 LTCCs = CaV1.3 LTCCs (Rattus norvegicus, UniProt P27732); test: Equilibrium binding / displacement of 3H2-SKP004D11 in HEK293 membranes
Outline: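 Membranes came from HEK-293 cells stably expressing CaV1.3 α1D/β3/α2δ-1. They were washed in 40 mM HEPES, 100 mM NaCl, pH 8.0, homogenized on ice, and pelleted three times at 100,000 × g, 4 °C. Each reaction held 3.0 nM tritiated pyrimidinetrione ligand, 0.1–0.4 mg/mL protein, and unlabeled competitor, incubated 90 min at room temperature. Samples were filtered on GF/C and scintillation counted. Nonspecific binding used a saturating cold ligand. Ki came from a Langmuir fit plus Cheng-Prusoff; Kd came from a Scatchard plot (n = 4).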

SN dopaminergic neurons [1] = test: mito-roGFP mitochondrial oxidant stress in ex vivo brain slices; format: cell-based, mouse
[2] = rodents; cited from earlier work
CaV1.2 (wild-type) = CaV1.2 (wild-type) (Oryctolagus cuniculus, UniProt P15381); test: Whole-cell patch clamp, wild-type CaV1.2 channels; format: cell-based, rabbit; conditions: rabbit, pH 7.4
[3] = tested on: Cav1.3 calcium channels in adult SN dopaminergic (DA) neurons; test: Voltage clamp of acutely isolated SN dopaminergic neurons from WT mice; format: cell-based
Outline: (§2)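 SN dopaminergic neurons were acutely isolated from brain slices of young adult (P25) wild-type or CaV1.3 ([…]) knockout mice. Whole-cell voltage clamp used Ba2+ as charge carrier, with voltage ramps from −70 mV to +30 mV. Test compound was applied at 5 μM and 50 μM on wild-type cells and 50 μM on knockout cells. Maximum calcium permeability was compared by Mann-Whitney test.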

[4] = tested on: SN dopaminergic neuron from an adult Cav1.3-KO mouse; test: Voltage clamp of SN dopaminergic neurons from Cav1.3-KO mouse; format: cell-based; conditions: cp-PYT 50 μM; CaV1.3 knockout mouse
Outline: as §2

SN dopaminergic neurons [5] = format: cell-based, mice; conditions: cp-PYT 50 μM; ex vivo brain slice
Outline: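 Ex vivo brain slices from young adult mice were used. SN dopaminergic neurons were whole-cell patched and filled through the pipette with Alexa568 (20 μM) and Fluo-4 (200 μM). Two-photon laser scanning microscopy imaged Ca2+ along a dendrite while somatic voltage was recorded, before and after test compound application. Fluo-4 fluorescence was normalized to baseline (F0).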

CaV1.3 channels [6] = conditions: micromolar concentrations; cited from earlier work
CaV1.3 channels [7] = conditions: magnitude and selectivity dependent on auxiliary β subunit; cited from earlier work
[8] = tested on: CaV1.3 channels over CaV1.2 channels; conditions: cited from earlier work

CaV1.3 LTCCs, sequence (P27732 921-1530 limits assumed): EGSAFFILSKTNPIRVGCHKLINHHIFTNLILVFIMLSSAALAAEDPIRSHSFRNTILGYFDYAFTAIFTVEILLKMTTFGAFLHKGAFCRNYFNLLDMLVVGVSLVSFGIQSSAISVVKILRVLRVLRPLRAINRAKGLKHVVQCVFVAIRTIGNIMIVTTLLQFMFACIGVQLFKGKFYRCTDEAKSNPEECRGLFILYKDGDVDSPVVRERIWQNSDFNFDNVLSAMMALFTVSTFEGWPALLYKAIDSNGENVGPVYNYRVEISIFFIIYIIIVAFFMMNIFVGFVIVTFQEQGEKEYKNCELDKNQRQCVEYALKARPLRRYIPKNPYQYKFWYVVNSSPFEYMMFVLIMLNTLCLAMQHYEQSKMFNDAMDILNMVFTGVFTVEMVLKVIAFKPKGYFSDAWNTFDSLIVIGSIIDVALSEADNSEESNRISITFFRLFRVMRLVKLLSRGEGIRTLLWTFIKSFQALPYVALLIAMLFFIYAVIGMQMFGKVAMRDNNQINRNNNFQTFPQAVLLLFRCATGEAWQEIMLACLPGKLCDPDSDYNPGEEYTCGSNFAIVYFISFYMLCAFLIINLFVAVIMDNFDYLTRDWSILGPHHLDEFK
CaV1.2-V1063M, sequence (P15381 whole entry V1063M): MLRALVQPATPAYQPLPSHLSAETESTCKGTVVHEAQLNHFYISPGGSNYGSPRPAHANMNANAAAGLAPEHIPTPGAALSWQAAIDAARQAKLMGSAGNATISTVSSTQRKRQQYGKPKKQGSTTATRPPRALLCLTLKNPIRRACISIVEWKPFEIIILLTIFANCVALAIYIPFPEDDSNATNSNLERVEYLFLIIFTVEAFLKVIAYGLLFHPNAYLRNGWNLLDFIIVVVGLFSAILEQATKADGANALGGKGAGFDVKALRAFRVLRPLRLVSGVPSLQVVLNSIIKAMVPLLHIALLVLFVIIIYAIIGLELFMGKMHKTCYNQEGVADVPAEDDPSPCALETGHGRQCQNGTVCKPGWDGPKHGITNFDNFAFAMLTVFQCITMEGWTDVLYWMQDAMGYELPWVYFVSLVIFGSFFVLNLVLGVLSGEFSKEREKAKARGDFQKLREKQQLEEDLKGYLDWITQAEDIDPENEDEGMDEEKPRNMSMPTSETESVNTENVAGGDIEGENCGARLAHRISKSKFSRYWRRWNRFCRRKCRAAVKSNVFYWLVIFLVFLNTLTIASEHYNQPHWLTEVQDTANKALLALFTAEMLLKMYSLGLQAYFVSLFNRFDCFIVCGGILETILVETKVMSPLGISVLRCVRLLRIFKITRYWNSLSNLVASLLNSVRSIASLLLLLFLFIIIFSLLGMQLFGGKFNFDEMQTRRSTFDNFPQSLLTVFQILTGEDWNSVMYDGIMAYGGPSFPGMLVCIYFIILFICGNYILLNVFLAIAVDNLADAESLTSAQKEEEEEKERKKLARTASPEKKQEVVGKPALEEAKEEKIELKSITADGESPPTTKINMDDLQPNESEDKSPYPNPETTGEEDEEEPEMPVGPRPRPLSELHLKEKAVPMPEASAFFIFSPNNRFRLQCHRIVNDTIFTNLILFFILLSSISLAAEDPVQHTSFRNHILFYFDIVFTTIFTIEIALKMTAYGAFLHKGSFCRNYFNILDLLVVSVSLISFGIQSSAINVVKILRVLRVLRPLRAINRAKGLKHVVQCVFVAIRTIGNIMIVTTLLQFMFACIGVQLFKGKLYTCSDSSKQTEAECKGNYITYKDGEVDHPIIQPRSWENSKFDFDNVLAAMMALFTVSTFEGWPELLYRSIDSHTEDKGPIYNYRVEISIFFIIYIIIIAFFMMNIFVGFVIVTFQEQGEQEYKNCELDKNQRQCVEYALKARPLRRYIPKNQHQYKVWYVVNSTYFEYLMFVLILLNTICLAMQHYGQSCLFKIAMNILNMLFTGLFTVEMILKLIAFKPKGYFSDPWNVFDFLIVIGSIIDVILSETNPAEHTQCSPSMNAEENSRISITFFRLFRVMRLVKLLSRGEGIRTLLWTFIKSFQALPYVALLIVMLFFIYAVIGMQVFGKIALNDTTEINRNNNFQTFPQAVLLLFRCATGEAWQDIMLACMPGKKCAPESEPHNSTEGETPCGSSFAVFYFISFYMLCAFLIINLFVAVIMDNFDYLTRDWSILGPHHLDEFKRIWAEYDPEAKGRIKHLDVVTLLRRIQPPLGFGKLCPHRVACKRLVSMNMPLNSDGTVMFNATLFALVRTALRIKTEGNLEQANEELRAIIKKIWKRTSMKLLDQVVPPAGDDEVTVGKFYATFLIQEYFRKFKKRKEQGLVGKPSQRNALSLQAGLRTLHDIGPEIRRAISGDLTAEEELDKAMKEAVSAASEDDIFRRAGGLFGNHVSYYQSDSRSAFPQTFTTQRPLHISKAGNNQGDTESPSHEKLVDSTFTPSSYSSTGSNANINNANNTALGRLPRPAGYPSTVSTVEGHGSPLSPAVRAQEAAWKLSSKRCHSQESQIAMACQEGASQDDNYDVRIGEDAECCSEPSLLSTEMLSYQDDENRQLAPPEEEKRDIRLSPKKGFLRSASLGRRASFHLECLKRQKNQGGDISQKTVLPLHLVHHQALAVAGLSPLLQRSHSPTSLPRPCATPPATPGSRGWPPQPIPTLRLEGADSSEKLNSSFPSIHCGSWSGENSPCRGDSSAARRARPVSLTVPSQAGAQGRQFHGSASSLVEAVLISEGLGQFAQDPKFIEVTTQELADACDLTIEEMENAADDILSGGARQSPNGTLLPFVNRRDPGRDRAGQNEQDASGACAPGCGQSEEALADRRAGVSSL
CaV1.2-V1063M, sequence (P54287 whole entry partner): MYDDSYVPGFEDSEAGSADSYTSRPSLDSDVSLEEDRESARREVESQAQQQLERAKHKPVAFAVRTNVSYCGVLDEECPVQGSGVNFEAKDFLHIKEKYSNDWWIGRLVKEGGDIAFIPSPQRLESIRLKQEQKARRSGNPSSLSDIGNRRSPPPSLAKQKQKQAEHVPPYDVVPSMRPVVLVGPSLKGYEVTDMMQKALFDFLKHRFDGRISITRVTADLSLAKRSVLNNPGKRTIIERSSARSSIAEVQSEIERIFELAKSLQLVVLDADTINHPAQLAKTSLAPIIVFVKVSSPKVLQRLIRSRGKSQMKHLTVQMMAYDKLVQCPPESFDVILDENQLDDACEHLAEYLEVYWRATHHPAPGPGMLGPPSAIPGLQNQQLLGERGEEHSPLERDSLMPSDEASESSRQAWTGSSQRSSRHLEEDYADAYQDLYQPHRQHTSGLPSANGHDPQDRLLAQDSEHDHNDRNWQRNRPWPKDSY
CaV1.2-V1063M, sequence (P54290 25-944 partner limits assumed): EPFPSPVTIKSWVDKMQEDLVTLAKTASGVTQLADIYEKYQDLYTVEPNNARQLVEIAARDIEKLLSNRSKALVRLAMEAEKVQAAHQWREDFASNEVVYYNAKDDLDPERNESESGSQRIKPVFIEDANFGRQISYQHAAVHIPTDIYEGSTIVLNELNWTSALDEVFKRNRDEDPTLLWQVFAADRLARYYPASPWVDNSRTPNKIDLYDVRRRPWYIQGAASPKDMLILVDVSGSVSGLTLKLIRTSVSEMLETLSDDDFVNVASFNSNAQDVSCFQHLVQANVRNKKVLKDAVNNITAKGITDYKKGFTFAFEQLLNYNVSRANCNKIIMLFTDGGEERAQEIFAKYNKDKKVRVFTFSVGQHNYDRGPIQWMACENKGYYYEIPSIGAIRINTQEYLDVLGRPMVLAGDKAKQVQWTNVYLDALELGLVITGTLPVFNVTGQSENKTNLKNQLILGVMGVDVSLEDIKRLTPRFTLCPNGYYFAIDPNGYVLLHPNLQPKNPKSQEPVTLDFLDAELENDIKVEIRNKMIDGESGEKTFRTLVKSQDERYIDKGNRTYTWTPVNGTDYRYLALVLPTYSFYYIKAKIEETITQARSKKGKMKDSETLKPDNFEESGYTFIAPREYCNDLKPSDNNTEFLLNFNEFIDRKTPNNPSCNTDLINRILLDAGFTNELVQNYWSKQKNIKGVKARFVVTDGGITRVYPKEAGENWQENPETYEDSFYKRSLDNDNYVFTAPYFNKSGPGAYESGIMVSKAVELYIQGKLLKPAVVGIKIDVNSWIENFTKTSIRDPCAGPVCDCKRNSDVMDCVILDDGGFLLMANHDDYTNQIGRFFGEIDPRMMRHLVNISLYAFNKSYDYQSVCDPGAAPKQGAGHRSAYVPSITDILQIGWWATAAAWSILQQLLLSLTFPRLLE
CaV1.2-V1063M, sequence (P54290 945-1091 partner limits assumed): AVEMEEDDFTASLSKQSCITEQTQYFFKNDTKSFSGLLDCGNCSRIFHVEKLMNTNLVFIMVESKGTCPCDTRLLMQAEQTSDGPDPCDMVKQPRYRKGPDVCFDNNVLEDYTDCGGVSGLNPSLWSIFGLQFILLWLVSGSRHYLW
CaV1.2-I1183V, sequence (P15381 whole entry I1183V): as the sequence (P15381 whole entry V1063M) above, with M1063V, I1183V counted along it
CaV1.2-I1183V, sequence (P54287 whole entry partner): as the sequence (P54287 whole entry partner) above
CaV1.2-I1183V, sequence (P54290 25-944 partner limits assumed): as the sequence (P54290 25-944 partner limits assumed) above
CaV1.2-I1183V, sequence (P54290 945-1091 partner limits assumed): as the sequence (P54290 945-1091 partner limits assumed) above

COC(=O)C1=C(C)NC(C)=C(C(=O)OC(C)C)C1c1cccc2nonc12 (centres unmarked) [isradipine, reference compound]
percent inhibition of evoked currents (median) (CaV1.3; 5 μM isradipine): 90% | percentage inhibition of CaV1.3 peak currents (median) (CaV1.3; isradipine 100 nM (Fig. 4a legend), VH −50 mV): 92% | percentage inhibition of CaV1.3 peak currents (median) (CaV1.3; isradipine 100 nM (Fig. 4a legend), VH −80 mV): 43% | percent inhibition of evoked currents (median) (CaV1.3-T1081Y; 5 μM isradipine): 1% | percent inhibition of evoked currents (median) (CaV1.3-M1078V; 5 μM isradipine): 78% | inhibition at 5 µM (CaV1.3-V1198I): 94% | inhibition at 5 µM (CaV1.3-M1078K): 88% | percent inhibition of evoked currents (median) (CaV1.3-M1078I; 5 μM isradipine): 85% | inhibition at 5 µM (CaV1.3-M1078L): 69% | inhibition at 5 µM (CaV1.2): 78% | inhibition at 5 µM (CaV1.2-V1063M): 92% | inhibition at 5 µM (CaV1.2-I1183V): 95% | inhibition at 5 µM (CaV1.2-V1063M+I1183V): 93% | inhibition at 5 µM (CaV1.2-V1063I): 91% | inhibition at 5 µM (CaV1.2-V1063L): 95% | inhibition at 5 µM (CaV1.2-V1063K; read-out: percent inhibition of evoked currents (median)): 72% | Ki (CaV1.3 LTCCs): 68 nM | fraction of 3H2-D11 binding not displaced (CaV1.3 LTCCs; displacement by isradipine): ~ 20% | mitochondrial oxidant stress (SN dopaminergic neurons [1]; isradipine 1 μM): diminished | reinstatement of alcohol- and cocaine-seeking [2]: disrupt

O=C1CC(=O)N(C2CCCC2)C(=O)N1CCc1cccc(Cl)c1 [cp-PYT, 1-(3-chlorophenethyl)-3-cyclopentylpyrimidine-2,4,6-trione]
percent inhibition of evoked currents (median) (CaV1.3; 100 μM cp-PYT): 60% | percentage inhibition of CaV1.3 peak currents (median) (CaV1.3; cp-PYT 10 μM, VH −50 mV): 46% | percentage inhibition of CaV1.3 peak currents (median) (CaV1.3; cp-PYT 10 μM, VH −80 mV): 26% | tail current kinetics / channel deactivation rates (CaV1.3; cp-PYT 10 μM, step back to −80 mV): did not alter | tail current kinetics (CaV1.3; cp-PYT 50 μM, step back to −80 mV): slowed | percent inhibition of evoked currents (median) (CaV1.3-T1081Y; 100 μM cp-PYT): 2% | percent inhibition of evoked currents (median) (CaV1.3-M1078V; 100 μM cp-PYT): 4% | tail currents in M1078V mutant channels (CaV1.3-M1078V; cp-PYT (100 μM) in text): slowing of tail currents persisted | inhibition at 100 µM (CaV1.3-V1198I): 45% | inhibition at 100 µM (CaV1.3-M1078K): 58% | percent inhibition of evoked currents (median) (CaV1.3-M1078I; 100 μM cp-PYT): 37% | inhibition at 100 µM (CaV1.3-M1078L): 31% | inhibition at 100 µM (CaV1.2 (wild-type)): 21% | inhibition at 100 µM (CaV1.2-V1063M): 47% | inhibition at 100 µM (CaV1.2-I1183V): 12% | inhibition at 100 µM (CaV1.2-V1063M+I1183V): 32% | inhibition at 100 µM (CaV1.2-V1063I): 48% | inhibition at 100 µM (CaV1.2-V1063L): 35% | inhibition at 100 µM (CaV1.2-V1063K; read-out: percent inhibition of evoked currents): 40% | displacement of tritiated D11 binding (CaV1.3 LTCCs; equilibrium membrane binding): displaced | inhibition of whole cell Ba2+ currents ([3]; cp-PYT 5 μM, voltage ramps −70 mV to +30 mV, WT mice): modest inhibition | inhibition of whole cell Ba2+ currents ([3]; cp-PYT 50 μM, WT mouse): inhibition | effect on whole cell Ba2+ currents [4]: no effect | dendritic Ca2+ oscillations (SN dopaminergic neurons [5]): significantly reduced | effect on pacemaking (SN dopaminergic neurons [5]): no effect | mitochondrial oxidant stress (SN dopaminergic neurons [1]; cp-PYT 50 μM bath application): significantly diminished | deactivation of tail currents (CaV1.3 channels [6]): slowed | inhibition of CaV1.3 channels (CaV1.3 channels [7]): did inhibit | reinstatement of alcohol- and cocaine-seeking [2]: disrupt | selectivity for inhibition of CaV1.3 channels over CaV1.2 channels [8]: highly selective
